{"source": "paper PMC3742633", "about": "(Molecular cancer therapeutics, 2013)", "key": {"[1]": {"tested_on": "MCF7", "experiment": "NCI 60 cell line screen, Sulforhodamine B Assay", "assay_type": "cell-based", "settings": "Homo sapiens, MCF7, 48 h", "in_short": "(§1)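 Run through the NCI-60 screening service: human cancer cell lines exposed to test compound for 48 h. Growth read as cellular protein content by sulforhodamine B staining, and GI50 derived from this.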"}, "[2]": {"target": "PFKFB4 (Homo sapiens, UniProt Q16877)", "sequence (Q16877 whole entry, species assumed)": "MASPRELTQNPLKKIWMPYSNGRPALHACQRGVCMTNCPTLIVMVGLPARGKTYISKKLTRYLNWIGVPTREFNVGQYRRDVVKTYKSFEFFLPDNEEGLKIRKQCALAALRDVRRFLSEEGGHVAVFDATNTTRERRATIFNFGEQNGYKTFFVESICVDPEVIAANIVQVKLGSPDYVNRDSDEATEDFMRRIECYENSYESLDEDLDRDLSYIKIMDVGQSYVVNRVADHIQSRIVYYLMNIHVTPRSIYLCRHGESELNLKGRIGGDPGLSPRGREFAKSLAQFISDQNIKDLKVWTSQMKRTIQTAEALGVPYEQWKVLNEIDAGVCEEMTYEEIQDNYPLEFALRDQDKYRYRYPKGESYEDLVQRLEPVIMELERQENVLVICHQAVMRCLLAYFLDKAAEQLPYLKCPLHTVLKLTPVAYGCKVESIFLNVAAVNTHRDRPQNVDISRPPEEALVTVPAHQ", "experiment": "Activity of purified PFKFB4", "assay_type": "biochemical", "settings": "up to 100 μM; data not shown"}, "[3]": {"tested_on": "BT-549", "experiment": "NCI 60 cell line screen, Sulforhodamine B Assay", "assay_type": "cell-based", "settings": "Homo sapiens, BT-549, 48 h", "in_short": "as §1"}, "[4]": {"experiment": "Tolerability of intraperitoneal PFK15", "settings": "25 mg/kg i.p. every three days"}, "[5]": {"tested_on": "NCI/ADR-RES", "experiment": "NCI 60 cell line screen, Sulforhodamine B Assay", "assay_type": "cell-based", "settings": "Homo sapiens, 48 h", "in_short": "as §1"}, "[6]": {"tested_on": "U251", "experiment": "NCI 60 cell line screen, Sulforhodamine B Assay", "assay_type": "cell-based", "settings": "Homo sapiens, U-251, 48 h", "in_short": "(§2)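 Run through the National Cancer Institute 60 cell line screening service on its panel of 59 human cancer lines in vitro. Cytostatic/toxic effect was read as cellular protein content (sulforhodamine B) over 48 h.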"}, "[7]": {"tested_on": "NCI-H522", "experiment": "NCI 60 cell line screen, Sulforhodamine B Assay", "assay_type": "cell-based", "settings": "Homo sapiens, NCI-H522, 48 h", "in_short": "as §1"}, "[8]": {"tested_on": "SN12C", "experiment": "NCI 60 cell line screen, Sulforhodamine B Assay", "assay_type": "cell-based", "settings": "Homo sapiens, 48 h", "in_short": "as §2"}, "[9]": {"experiment": "Solubility", "assay_type": "physicochemical"}, "[10]": {"tested_on": "HCC-2998", "experiment": "NCI 60 cell line screen, Sulforhodamine B Assay", "assay_type": "cell-based", "settings": "Homo sapiens, HCC 2998, 48 h", "in_short": "as §1"}, "[11]": {"tested_on": "SR", "experiment": "NCI 60 cell line screen, Sulforhodamine B Assay", "assay_type": "cell-based", "settings": "Homo sapiens, 48 h", "in_short": "as §2"}, "[12]": {"tested_on": "MDA-MB-468", "experiment": "NCI 60 cell line screen, Sulforhodamine B Assay", "assay_type": "cell-based", "settings": "Homo sapiens, MDA-MB-468, 48 h", "in_short": "as §1"}, "[13]": {"tested_on": "SK-OV-3", "experiment": "NCI 60 cell line screen, Sulforhodamine B Assay", "assay_type": "cell-based", "settings": "Homo sapiens, SK-OV-3, 48 h", "in_short": "as §2"}, "[14]": {"tested_on": "M14", "experiment": "NCI 60 cell line screen, Sulforhodamine B Assay", "assay_type": "cell-based", "settings": "Homo sapiens, M14, 48 h", "in_short": "as §1"}, "[15]": {"tested_on": "A498", "experiment": "NCI 60 cell line screen, Sulforhodamine B Assay", "assay_type": "cell-based", "settings": "Homo sapiens, A498, 48 h", "in_short": "as §1"}, "[16]": {"tested_on": "EKVX", "experiment": "NCI 60 cell line screen, Sulforhodamine B Assay", "assay_type": "cell-based", "settings": "Homo sapiens, 48 h", "in_short": "as §1"}, "[17]": {"tested_on": "MOLT-4", "experiment": "NCI 60 cell line screen, Sulforhodamine B Assay", "assay_type": "cell-based", "settings": "Homo sapiens, MOLT-4, 48 h", "in_short": "as §1"}, "[18]": {"tested_on": "purified PFK-1", "experiment": "Activity of purified PFK-1", "assay_type": "biochemical", "settings": "up to 100 μM; data not shown"}, "[19]": {"tested_on": "RPMI-8226", "experiment": "NCI 60 cell line screen, Sulforhodamine B Assay", "assay_type": "cell-based", "settings": "Homo sapiens, RPMI-8226, 48 h", "in_short": "as §1"}, "[20]": {"tested_on": "SF-268", "experiment": "NCI 60 cell line screen, Sulforhodamine B Assay", "assay_type": "cell-based", "settings": "Homo sapiens, SF-268, 48 h", "in_short": "as §1"}, "[21]": {"tested_on": "T-47D", "experiment": "NCI 60 cell line screen, Sulforhodamine B Assay", "assay_type": "cell-based", "settings": "Homo sapiens, T47D, 48 h", "in_short": "as §2"}, "[22]": {"tested_on": "SNB-15", "experiment": "NCI 60 cell line screen, Sulforhodamine B Assay", "assay_type": "cell-based", "settings": "Homo sapiens, 48 h", "in_short": "as §2"}, "[23]": {"tested_on": "UACC-257", "experiment": "NCI 60 cell line screen, Sulforhodamine B Assay", "assay_type": "cell-based", "settings": "Homo sapiens, UACC-257, 48 h", "in_short": "as §2"}, "[24]": {"tested_on": "SW-620", "experiment": "NCI 60 cell line screen, Sulforhodamine B Assay", "assay_type": "cell-based", "settings": "Homo sapiens, SW-620, 48 h", "in_short": "as §2"}, "[25]": {"tested_on": "Jurkat T cell leukemia cells", "experiment": "Cell viability, trypan blue exclusion", "assay_type": "cell-based", "settings": "Homo sapiens, 48 h, read-out: IC50 cytotoxic effects (viability)"}, "[26]": {"tested_on": "PC-3", "experiment": "NCI 60 cell line screen, Sulforhodamine B Assay", "assay_type": "cell-based", "settings": "Homo sapiens, PC-3, 48 h", "in_short": "as §1"}, "[27]": {"tested_on": "UACC-62", "experiment": "NCI 60 cell line screen, Sulforhodamine B Assay", "assay_type": "cell-based", "settings": "Homo sapiens, UACC-62, 48 h", "in_short": "as §2"}, "[28]": {"target": "phosphoglucoseisomerase (Homo sapiens, UniProt P06744)", "experiment": "Activity of purified phosphoglucoseisomerase", "assay_type": "biochemical", "settings": "up to 100 μM; data not shown"}, "[29]": {"tested_on": "LLC tumors", "experiment": "Lewis lung carcinoma", "assay_type": "in vivo, C57Bl/6 mice", "in_short": "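C57Bl/6 mice (20 g) given 1×10^6 LLC cells s.c. in PBS. At 150–200 mg tumor mass, groups of 8 randomized to DMSO or test compound 25 mg/kg i.p. (methods: every 3 days ×4). Blinded caliper tumor mass and body mass recorded daily; lungs examined for metastases after 14 days. Separate subgroup at day 4: tumors assayed for F26BP, plus H&E and anti-cleaved caspase 3 immunohistochemistry on formalin-fixed paraffin sections.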"}, "[30]": {"tested_on": "BxPC-3 pancreatic cancer cells", "experiment": "BxPC-3 xenograft tumor growth", "assay_type": "in vivo, Balb/C athymic mice", "settings": "25 mg/kg i.p. every 3 days × 4; similarly to gemcitabine"}, "[31]": {"tested_on": "SK-MEL-28", "experiment": "NCI 60 cell line screen, Sulforhodamine B Assay", "assay_type": "cell-based", "settings": "Homo sapiens, SK-MEL-28, 48 h", "in_short": "as §2"}, "[32]": {"tested_on": "CCRF-CEM", "experiment": "NCI 60 cell line screen, Sulforhodamine B Assay", "assay_type": "cell-based", "settings": "Homo sapiens, 48 h", "in_short": "as §1"}, "[33]": {"tested_on": "KM12", "experiment": "NCI 60 cell line screen, Sulforhodamine B Assay", "assay_type": "cell-based", "settings": "Homo sapiens, KM12, 48 h", "in_short": "as §1"}, "[34]": {"tested_on": "U-87 glioblastoma cells", "experiment": "U-87 MG xenograft tumor growth", "assay_type": "in vivo, Balb/C athymic mice", "settings": "25 mg/kg i.p. every 3 days × 4; compared with temozolomide", "in_short": "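U-87 MG cells from exponential culture (DMEM, 10% FCS) were washed and resuspended in PBS, and 1×10^6 cells were injected s.c. into 20 g Balb/C athymic mice. At 150–200 mg, tumours were randomised to DMSO, test compound (25 mg/kg i.p. every 3 days ×4) or temozolomide (30 mg/kg p.o., 3 days on/3 off). Blinded daily caliper mass = width²×length/2. Two experiments, n=8/group, mean±SD, unpaired two-tailed t-test.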"}, "[35]": {"tested_on": "CAKI-1", "experiment": "NCI 60 cell line screen, Sulforhodamine B Assay", "assay_type": "cell-based", "settings": "Homo sapiens, CAKI-1, 48 h", "in_short": "as §1"}, "[36]": {"tested_on": "HOP-62", "experiment": "NCI 60 cell line screen, Sulforhodamine B Assay", "assay_type": "cell-based", "settings": "Homo sapiens, HOP-62, 48 h", "in_short": "as §1"}, "[37]": {"settings": "four days after initiation, n=4"}}, "data": [{"compound": "O=C(C=Cc1ccc2ccccc2n1)c1ccncc1", "note": "[PFK15, 1-(4-pyridinyl)-3-(2-quinolinyl)-2-propen-1-one]", "values": [{"measurement": "GI50", "setting": "[1]", "value": 1.86, "unit": "µM"}, {"measurement": "inhibition of activity of purified PFKFB4", "setting": "[2]", "value": "not inhibit"}, {"measurement": "GI50", "setting": "[3]", "value": 2.75, "unit": "µM"}, {"measurement": "body mass loss", "setting": "[4]", "value": "< 10", "unit": "%"}, {"measurement": "end organ toxicity based on blood, urine and histological analyses", "setting": "[4]", "value": "no end organ toxicity"}, {"measurement": "GI50", "setting": "[5]", "value": 3.89, "unit": "µM"}, {"measurement": "GI50", "setting": "[6]", "value": 2.04, "unit": "µM"}, {"measurement": "GI50", "setting": "[7]", "value": 1.74, "unit": "µM"}, {"measurement": "GI50", "setting": "[8]", "value": 1.86, "unit": "µM"}, {"measurement": "solubility", "setting": "[9]", "value": "limited solubility"}, {"measurement": "GI50", "setting": "[10]", "value": 1.91, "unit": "µM"}, {"measurement": "GI50", "setting": "[11]", "value": 0.23, "unit": "µM"}, {"measurement": "GI50", "setting": "[12]", "value": 1.66, "unit": "µM"}, {"measurement": "GI50", "setting": "[13]", "value": 15.1, "unit": "µM"}, {"measurement": "GI50", "setting": "[14]", "value": 3.72, "unit": "µM"}, {"measurement": "GI50", "setting": "[15]", "value": 11.8, "unit": "µM"}, {"measurement": "GI50", "setting": "[16]", "value": 12.9, "unit": "µM"}, {"measurement": "GI50", "setting": "[17]", "value": 2.24, "unit": "µM"}, {"measurement": "inhibition of activity of purified PFK-1", "setting": "[18]", "value": "not inhibit"}, {"measurement": "GI50", "setting": "[19]", "value": 2.19, "unit": "µM"}, {"measurement": "GI50", "setting": "[20]", "value": 5.25, "unit": "µM"}, {"measurement": "GI50", "setting": "[21]", "value": 3.63, "unit": "µM"}, {"measurement": "GI50", "setting": "[22]", "value": 11.2, "unit": "µM"}, {"measurement": "GI50", "setting": "[23]", "value": 3.98, "unit": "µM"}, {"measurement": "GI50", "setting": "[24]", "value": 1.7, "unit": "µM"}, {"measurement": "IC50", "setting": "[25]", "value": 2.42, "unit": "µM"}, {"measurement": "GI50", "setting": "[26]", "value": 3.16, "unit": "µM"}, {"measurement": "GI50", "setting": "[27]", "value": 2.51, "unit": "µM"}, {"measurement": "inhibition of activity of purified phosphoglucoseisomerase", "setting": "[28]", "value": "not inhibit"}, {"measurement": "effect on body mass of LLC-bearing mice", "setting": "[29]; PFK15 i.p., C57Bl/6 mice", "value": "without a major effect"}, {"measurement": "growth of established LLC tumors", "setting": "[29]; PFK15 i.p., C57Bl/6 mice, 14 days", "value": "statistically significant reduction"}, {"measurement": "lung metastases in LLC-bearing mice", "setting": "[29]; after 14 days", "value": "no lung metastases"}, {"measurement": "cells positive for cleaved caspase 3 by immunohistochemistry", "setting": "[29]; [37]", "value": "marked increase"}, {"measurement": "tumor-associated F26BP", "setting": "[29]; [37]", "value": "reduced"}, {"measurement": "growth of pancreatic adenocarcinomas (BxPC-3)", "setting": "[30]", "value": "suppressed the growth"}, {"measurement": "GI50", "setting": "[31]", "value": 2.09, "unit": "µM"}, {"measurement": "GI50", "setting": "[32]", "value": 3.8, "unit": "µM"}, {"measurement": "GI50", "setting": "[33]", "value": 1.95, "unit": "µM"}, {"measurement": "activity against glioblastoma growth (U-87 MG)", "setting": "[34]", "value": "lower than that observed by temozolomide"}, {"measurement": "GI50", "setting": "[35]", "value": 11.5, "unit": "µM"}, {"measurement": "GI50", "setting": "[36]", "value": 2.34, "unit": "µM"}]}]}
